Assay results as given in ChEMBL document CHEMBL1177875, “Antitumor activity of (-)-alpha-bisabolol-based thiosemicarbazones against human tumor cell lines” (2010).

Columns and labels:
Format in all cases: functional
K562 = test: Cytotoxicity against human K562 cells by sulforhodamine B assay; conditions: for CC50: read-out: LC50 (the source's name)
Procedure, shortened: (§1)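 Growth of the human tumor cell line was read colorimetrically with sulforhodamine B, following the NCI standard protocol, with doxorubicin as positive control. Compounds were tested at four concentrations in 10-fold dilutions (0.25 to 250). Dose-response curves gave GI50 (the concentration for 50% growth inhibition), TGI (total growth inhibition) and LC50 (50% cell death).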

UACC-62 = test: Cytotoxicity against human UACC62 cells by sulforhodamine B assay; procedure, shortened: as §1
[1] = Cytotoxicity against human NCI/ADR cells by sulforhodamine B assay; conditions: NCI/ADR-RES; for CC50: read-out: LC50 (the source's name); procedure, shortened: as §1
[2] = Cytotoxicity against human PCO3 cells by sulforhodamine B assay; conditions: for CC50: read-out: LC50 (the source's name); procedure, shortened: as §1
NCI-H460 = test: Cytotoxicity against human NCI-H460 cells by sulforhodamine B assay; conditions: for CC50: read-out: LC50 (the source's name); procedure, shortened: as §1
HT-29 = test: Cytotoxicity against human HT-29 cells by sulforhodamine B assay; conditions: for CC50: read-out: LC50 (the source's name); procedure, shortened: as §1
OVCAR-3 = test: Cytotoxicity against human OVCAR-3 cells by sulforhodamine B assay; conditions: for CC50: read-out: LC50 (the source's name); procedure, shortened: as §1
MCF7 = test: Cytotoxicity against human MCF7 cells by sulforhodamine B assay; conditions: for CC50: read-out: LC50 (the source's name); procedure, shortened: as §1

Structure (SMILES) | GI50 (K562) | TGI (K562) | CC50 (K562) | GI50 (UACC-62) | TGI (UACC-62) | CC50 [1] | GI50 [2] | TGI [2] | CC50 [2] | GI50 (NCI-H460) | TGI (NCI-H460) | CC50 (NCI-H460) | GI50 (HT-29) | TGI (HT-29) | CC50 (HT-29) | GI50 (OVCAR-3) | TGI (OVCAR-3) | CC50 (OVCAR-3) | GI50 (MCF7) | TGI (MCF7) | also measured
CC1=CC[C@@H]([C@@](C)(O)CCCC(C)(C)NC(=S)N/N=C\c2ccc([N+](=O)[O-])cc2)CC1 | 4.22 µM | 9.56 µM | 45.5 µM | 20.8 µM | 62.2 µM | > 100 µM | 18.1 µM | > 100 µM | > 100 µM | 10.1 µM | > 100 µM | > 100 µM | 12.3 µM | 62.8 µM | > 100 µM | 13.4 µM | 88.6 µM | > 100 µM | 17.7 µM | > 100 µM | LC50 (50% cell kill) (UACC-62): > 100 µM; GI50 [1]: 12.8 µM; TGI [1]: > 100 µM; CC50 (MCF7): > 100 µM
CC1=CC[C@@H]([C@@](C)(O)CCCC(C)(C)NC(=S)N/N=C\c2cccc([N+](=O)[O-])c2)CC1 | 0.02 µM | 0.56 µM | 12.6 µM | 7.84 µM | 24.7 µM | > 100 µM | 5.6 µM | 20.7 µM | 52.5 µM | 8.29 µM | 68.6 µM | > 100 µM | 14.1 µM | 57.1 µM | > 100 µM | 8.51 µM | 40.8 µM | > 100 µM | 6.72 µM | 18.3 µM | LC50 (50% cell kill) (UACC-62): 49.3 µM; GI50 [1]: 6.72 µM; TGI [1]: 38 µM; CC50 (MCF7): 47.3 µM
CC1=CC[C@@H]([C@@](C)(O)CCCC(C)(C)NC(=S)N/N=C\c2cccc(Cl)c2)CC1 | 0.03 µM | 1.06 µM | 56.3 µM | 7.81 µM | 18.1 µM | > 100 µM | 11.2 µM | 37.8 µM | 57 µM | 44.3 µM | > 100 µM | > 100 µM | 6.89 µM | 16.5 µM | 45.9 µM | 8.27 µM | 26.5 µM | 48 µM | 7.35 µM | 19.5 µM | LC50 (50% cell kill) (UACC-62): 42.7 µM; GI50 [1]: 7.35 µM; TGI [1]: 31.9 µM; CC50 (MCF7): 45.9 µM
CC1=CC[C@@H]([C@@](C)(O)CCCC(C)(C)NC(=S)N/N=C\c2ccccc2[N+](=O)[O-])CC1 | 0.19 µM | 7.84 µM | > 100 µM | 6.05 µM | 16.6 µM | > 100 µM | 39.9 µM | > 100 µM | > 100 µM | 20.6 µM | > 100 µM | > 100 µM | 6.94 µM | 16.8 µM | 44.4 µM | 7.39 µM | 16.2 µM | 41.9 µM | 18.6 µM | > 100 µM | LC50 (50% cell kill) (UACC-62): 49.3 µM; GI50 [1]: 20.4 µM; TGI [1]: > 100 µM; CC50 (MCF7): > 100 µM
COc1ccc(/C=N\NC(=S)NC(C)(C)CCC[C@](C)(O)[C@@H]2CC=C(C)CC2)cc1 | 0.22 µM | 34.9 µM | > 100 µM | 7.42 µM | 22.1 µM | > 100 µM | 7.66 µM | 76 µM | > 100 µM | 5.1 µM | > 100 µM | > 100 µM | 7.42 µM | 35.1 µM | > 100 µM | 6.5 µM | 15.8 µM | 46.2 µM | 6.5 µM | 94.9 µM | LC50 (50% cell kill) (UACC-62): 48.5 µM; GI50 [1]: 6.73 µM; TGI [1]: 57 µM; CC50 (MCF7): > 100 µM
CC1=CC[C@@H]([C@@](C)(O)CCCC(C)(C)NC(=S)N/N=C\c2ccc(C)cc2)CC1 | 0.14 µM | 7.95 µM | > 100 µM | 11.6 µM | 39 µM | > 100 µM | 6.75 µM | 45.7 µM | > 100 µM | 10.1 µM | > 100 µM | > 100 µM | 10.4 µM | 80.4 µM | > 100 µM | 6.02 µM | 11.8 µM | 45.3 µM | 7.23 µM | > 100 µM | LC50 (50% cell kill) (UACC-62): 52.3 µM; GI50 [1]: 6.51 µM; TGI [1]: 30.5 µM; CC50 (MCF7): > 100 µM
CC1=CC[C@@H]([C@@](C)(O)CCCC(C)(C)NC(=S)N/N=C(/C)c2ccccc2)CC1 | 0.01 µM | 0.07 µM | 1.54 µM | 22.4 µM | 93.3 µM | > 100 µM | 19.9 µM | > 100 µM | > 100 µM | 12.6 µM | > 100 µM | > 100 µM | 28.4 µM | > 100 µM | > 100 µM | 14.3 µM | 59.5 µM | > 100 µM | 23.6 µM | 62.9 µM | LC50 (50% cell kill) (UACC-62): > 100 µM; GI50 [1]: 0.75 µM; TGI [1]: > 100 µM; CC50 (MCF7): > 100 µM
CC1=CC[C@@H]([C@@](C)(O)CCCC(C)(C)NC(=S)N/N=C\c2ccc(O)cc2)CC1 | 0.6 µM | 31.1 µM | > 100 µM | 8.87 µM | 40.1 µM | > 100 µM | 6.23 µM | 13.9 µM | 50.1 µM | 1.46 µM | 20.7 µM | > 100 µM | 8.15 µM | 31.5 µM | 58.5 µM | 6.23 µM | 17.4 µM | 54.4 µM | 6.23 µM | 21.2 µM | LC50 (50% cell kill) (UACC-62): 55.6 µM; CC50 (MCF7): 56.4 µM
CC1=CC[C@@H]([C@@](C)(O)CCCC(C)(C)NC(=S)N/N=C\c2ccc(N(C)C)cc2)CC1 | 0.08 µM | 42 µM | > 100 µM | > 100 µM | > 100 µM | > 100 µM | 13.7 µM | > 100 µM | > 100 µM | 19.6 µM | > 100 µM | > 100 µM | 27.7 µM | > 100 µM | > 100 µM | 3.6 µM | > 100 µM | > 100 µM | 14 µM | > 100 µM | LC50 (50% cell kill) (UACC-62): > 100 µM; GI50 [1]: 25.2 µM; TGI [1]: > 100 µM; CC50 (MCF7): > 100 µM
CC1=CC[C@@H]([C@@](C)(O)CCCC(C)(C)NC(=S)N/N=C\c2ccccc2)CC1 | 0.13 µM | 20.9 µM | > 100 µM | 12.7 µM | 43.8 µM | 59.9 µM | 8.47 µM | 36.2 µM | > 100 µM | 38.4 µM | > 100 µM | > 100 µM | 9.96 µM | 36.5 µM | 57.4 µM | 6.97 µM | 12.9 µM | 43.6 µM | 7.72 µM | 28.7 µM | LC50 (50% cell kill) (UACC-62): 48.4 µM; GI50 [1]: 6.97 µM; TGI [1]: 23.8 µM; CC50 (MCF7): 60.4 µM
CC1=CC[C@@H]([C@@](C)(O)CCCC(C)(C)NC(=S)NN=C(c2ccccc2)c2ccccc2)CC1 | 1.94 µM | 4.19 µM | 10.3 µM | > 100 µM | > 100 µM | > 100 µM | > 100 µM | > 100 µM | > 100 µM | 13.5 µM | > 100 µM | > 100 µM | > 100 µM | > 100 µM | > 100 µM | > 100 µM | > 100 µM | > 100 µM | 36.7 µM | > 100 µM | LC50 (50% cell kill) (UACC-62): > 100 µM; GI50 [1]: 3.31 µM; TGI [1]: > 100 µM; CC50 (MCF7): > 100 µM
CC(C)=CCC[C@](C)(O)[C@@H]1CC=C(C)CC1 [LEVOMENOL] | 6.37 µM | > 100 µM | > 100 µM | > 100 µM | > 100 µM | > 100 µM | > 100 µM | > 100 µM | > 100 µM | > 100 µM | > 100 µM | > 100 µM | > 100 µM | > 100 µM | > 100 µM | > 100 µM | > 100 µM | > 100 µM | > 100 µM | > 100 µM | GI50 [1]: > 100 µM; TGI [1]: > 100 µM; CC50 (MCF7): > 100 µM
COc1cccc2c1C(=O)c1c(O)c3c(c(O)c1C2=O)C[C@@](O)(C(=O)CO)C[C@@H]3O[C@H]1C[C@H](N)[C@H](O)[C@H](C)O1 [DOXORUBICIN] | 0.03 µM | 0.33 µM | > 100 µM | 0.18 µM | 0.55 µM | > 100 µM | 0.17 µM | 2.3 µM | > 100 µM | 0.05 µM | 1.42 µM | 37.9 µM | 0.18 µM | 46 µM | > 100 µM | 0.07 µM | 8.11 µM | > 100 µM | 0.04 µM | 1.84 µM | GI50 [1]: 5.99 µM; TGI [1]: > 100 µM; CC50 (MCF7): 46 µM
CC1=CC[C@@H]([C@@](C)(O)CCCC(C)(C)NC(=S)NN)CC1 | 0.02 µM | 0.38 µM | 9.58 µM | 18.5 µM | > 100 µM | > 100 µM | 26.8 µM | > 100 µM | > 100 µM | 12.8 µM | 84 µM | > 100 µM | 49.4 µM | > 100 µM | > 100 µM | 17.2 µM | > 100 µM | > 100 µM | 15.3 µM | 84.2 µM | LC50 (50% cell kill) (UACC-62): > 100 µM; GI50 [1]: 0.76 µM; TGI [1]: 29 µM; CC50 (MCF7): > 100 µM
